This note sets out measurements from ChEMBL document CHEMBL1828503, “Design, synthesis and docking studies of quinoline-oxazolidinone hybrid molecules and their antitubercular properties” (2011).

Converted amounts (≈) assume the structure as drawn.

Holding throughout (format): functional
One test concerns Staphylococcus aureus. As to the kind of experiment: Antimicrobial activity against Staphylococcus aureus ATCC 25923 after 18 to 48 hrs by serial dilution method.
For a further test, the system named is Streptococcus pyogenes. As to the kind of experiment: Antimicrobial activity against Streptococcus pyogenes clinical isolate after 18 to 48 hrs by serial dilution method.
The next test has as its system Pseudomonas aeruginosa. Put plainly: Antimicrobial activity against Pseudomonas aeruginosa ATCC 27853 after 18 to 48 hrs by serial dilution method.
For a further test, the system named is Klebsiella pneumoniae. As to the kind of experiment: Antimicrobial activity against Klebsiella pneumoniae clinical isolate after 18 to 48 hrs by serial dilution method.
Another test relates to Escherichia coli. As to the kind of experiment: Antimicrobial activity against Escherichia coli ATCC 25922 after 18 to 48 hrs by serial dilution method.
Test [1] concerns Mycobacterium tuberculosis. As to the kind of experiment: Antimicrobial activity against Mycobacterium tuberculosis H37Rv ATCC 27294 after 7 days by resazurin assay. The conditions noted are these: H37Rv ATCC 27294, 168 h. The essentials: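 M. tuberculosis H37Rv ATCC 27294 culture diluted into fresh medium in 96-well microtitre plates. Compounds were taken from 2 mg/mL stocks in DMF, with DMF-only control tubes and rifampicin and isoniazid as references. Plates were incubated 37 °C for 7 days, then 0.01% aqueous resazurin was added and read after 1 h at 37 °C. MIC is the lowest concentration preventing the blue-to-pink change.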
In general terms: Resazurin is reduced to fluorescent resorufin, in cell work by metabolically active cells.

Test [2] deals with Mycolicibacterium smegmatis. As to the kind of experiment: Antimicrobial activity against Mycobacterium smegmatis ATCC 19420 after 7 days by resazurin assay. The conditions noted are these: ATCC 19420, 168 h. The essentials: (§1)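 Resazurin microplate assay. Culture added to fresh medium in 96-well plates. Compound stocks 2 mg/mL in DMF. DMF-only controls, with rifampicin and isoniazid as references. Incubated 7 days at 37 °C, then 0.01% resazurin in water added. Blue-to-pink change read after 1 h at 37 °C. MIC taken as the lowest concentration preventing the colour change.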

Test [3] concerns Mycolicibacterium fortuitum. Put plainly: Antimicrobial activity against Mycobacterium fortuitum ATCC 19542 after 7 days by resazurin assay. The conditions noted are these: ATCC 19542, 168 h. The essentials:
as §1

In test [4] the test system is Mycobacterium tuberculosis. As to the kind of experiment: Antimicrobial activity against Mycobacterium tuberculosis H37Rv ATCC 27294 assessed as growth inhibition after 7 days by resazurin assay.

On to `COc1ccc2nc(C)cc(NC(=O)CN3CC(CN4CCN(C(C)C)CC4)OC3=O)c2c1` (stereo not drawn), for which the MIC with Staphylococcus aureus is 1.6 µg/mL (≈ 3.51 µM); in the test with Streptococcus pyogenes it was 1.6 µg/mL (≈ 3.51 µM); in the test on Pseudomonas aeruginosa it was 0.8 µg/mL (≈ 1.76 µM); in the test with Klebsiella pneumoniae, 3.12 µg/mL (≈ 6.86 µM); with Escherichia coli it was 0.8 µg/mL (≈ 1.76 µM); in [1], 5 µg/mL (≈ 11 µM). Also, the MIC in [2] and in test [3] was 100 µg/mL (≈ 220 µM) throughout. Moreover, in test [4], the “growth inhibition (GI)” value stood at 85%.
With `COc1ccc2nc(C)cc(NC(=O)CN3CC(CN4CCN(C(C)(C)C)CC4)OC3=O)c2c1` (stereo not drawn), the MIC in the test with Staphylococcus aureus came to 1.6 µg/mL (≈ 3.41 µM); with Streptococcus pyogenes it was 0.8 µg/mL (≈ 1.7 µM); with Pseudomonas aeruginosa, 0.8 µg/mL (≈ 1.7 µM); against Klebsiella pneumoniae it was 1.6 µg/mL (≈ 3.41 µM); against Escherichia coli, 1.6 µg/mL (≈ 3.41 µM); in [1] it was 100 µg/mL (≈ 213 µM). In addition, the MIC in test [2] and in test [3] was 100 µg/mL (≈ 213 µM) throughout. The “growth inhibition (GI)” value in [4] worked out at 0%.
Consider `COc1ccc2nc(C)cc(NC(=O)CN3CC(CN4CCOCC4)OC3=O)c2c1` (stereo not drawn), for which the MIC worked out at 0.8 µg/mL (≈ 1.93 µM) in the test with Staphylococcus aureus; 0.2 µg/mL (≈ 0.483 µM) in the test with Streptococcus pyogenes; 0.4 µg/mL (≈ 0.965 µM) in the test with Pseudomonas aeruginosa; 0.1 µg/mL (≈ 0.241 µM) against Klebsiella pneumoniae; 0.1 µg/mL (≈ 0.241 µM) against Escherichia coli; 1 µg/mL (≈ 2.41 µM) in test [1]. Also, the MIC in [2] and in test [3] was 10 µg/mL (≈ 24.1 µM) throughout. Further, the “growth inhibition (GI)” value in test [4] is recorded as 95%.
As for `COc1ccc2nc(C)cc(NC(=O)CN3CC(CNC4CC4)OC3=O)c2c1` (stereo not drawn), the MIC in the test with Staphylococcus aureus was 1.6 µg/mL (≈ 4.16 µM); in the test on Streptococcus pyogenes, 3.12 µg/mL (≈ 8.13 µM); in the test with Pseudomonas aeruginosa it was 1.6 µg/mL (≈ 4.16 µM); with Klebsiella pneumoniae, above 12.5 µg/mL; in the test on Escherichia coli, above 12.5 µg/mL; in test [1] it was 10 µg/mL (≈ 26 µM). Further, the MIC in [2] and in test [3] was 100 µg/mL (≈ 260 µM) in each case. The “growth inhibition (GI)” value in test [4] is 90%.
Turning to `COc1ccc2nc(C)cc(NC(=O)CN3CC(CN4CCCC4)OC3=O)c2c1` (stereo not drawn), the MIC was 6.25 µg/mL (≈ 15.7 µM) with Staphylococcus aureus; 3.12 µg/mL (≈ 7.84 µM) against Streptococcus pyogenes; 1.6 µg/mL (≈ 4.02 µM) against Pseudomonas aeruginosa; above 12.5 µg/mL against Klebsiella pneumoniae; above 12.5 µg/mL against Escherichia coli; 100 µg/mL (≈ 251 µM) in test [1]. For the same molecule, the MIC in [2] and in test [3] was 100 µg/mL (≈ 251 µM) each time. Besides, the “growth inhibition (GI)” value in test [4] was found to be 0%.
`COc1ccc2nc(C)cc(NC(=O)CN3CC(CN4CCCCC4)OC3=O)c2c1` (stereo not drawn): the MIC was 3.12 µg/mL (≈ 7.58 µM) with Staphylococcus aureus; 6.25 µg/mL (≈ 15.2 µM) with Streptococcus pyogenes; 3.12 µg/mL (≈ 7.58 µM) in the test with Pseudomonas aeruginosa; above 12.5 µg/mL against Klebsiella pneumoniae; above 12.5 µg/mL in the test on Escherichia coli; 100 µg/mL (≈ 242 µM) in test [1]. Besides, the MIC in test [2] and in [3] was 100 µg/mL (≈ 242 µM) in each case. Moreover, the “growth inhibition (GI)” value in test [4] is 0%.
As to `COc1ccc2nc(C)cc(NC(=O)CN3CC(CNCC4CCCCC4)OC3=O)c2c1` (stereo not drawn), the MIC with Staphylococcus aureus is 6.25 µg/mL (≈ 14.2 µM); in the test with Streptococcus pyogenes, 1.6 µg/mL (≈ 3.63 µM); in the test with Pseudomonas aeruginosa, above 12.5 µg/mL; in the test on Klebsiella pneumoniae, 6.25 µg/mL (≈ 14.2 µM); in the test with Escherichia coli, 6.25 µg/mL (≈ 14.2 µM); in test [1] it was 100 µg/mL (≈ 227 µM). Further, the MIC in test [2] and in [3] was 100 µg/mL (≈ 227 µM) in each case. Moreover, in test [4], the “growth inhibition (GI)” value stood at 0%.

As usually defined, the MIC is the smallest concentration in the dilution series that meets the test's criterion for growth inhibition. Low readings indicate greater potency, high ones weaker potency.
